Assay results published in ChEMBL document CHEMBL5236662, “Synthesis and biological evaluation of tert-butyl ester and ethyl ester prodrugs of L-γ-methyleneglutamic acid amides for cancer” (Bioorg Med Chem, 2023).

Legend:
[1] = Cmax in CD-1 mouse plasma at 2.5 mg/kg, iv measured for 24 hrs by LC-MS/MS analysis; type: ADME, organism-based; design: time 24 hrs, dose 2.5 mg/kg, route iv; details: in vivo
Procedure, shortened: (§1)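 Fasted (~4 h) male CD1 mice, n = 24 per route, received 2.5 mg/kg iv or ip in 5% DMSO/95% normal saline. Blood was drawn into K2EDTA at pre-dose, 0.083, 0.5, 1, 2, 4, 8 and 24 h, and plasma was separated. Samples were precipitated with acetonitrile, with tolbutamide as internal standard, then quantified by UPLC-MS/MS (MRM). Parameters came from noncompartmental analysis.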

BNC6 = assay: Antiproliferative activity against human BNC6 cells assessed as suppression of cell growth incubated for 24 to 72 hrs by CCK-8 assay; type: functional, cell-based; details: dose 10-300 µM, time 24-72 hrs
Procedure, shortened: (§2)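 Primary patient-derived glioblastoma lines were grown in RPMI 1640 with 10% FBS. Cells were seeded at 3,000 per well and dosed 24 h later at 10, 50, 100, 200 and 300 μM for 24 or 72 h, with BiCNU as control. CCK-8 was added and OD450 read after 2 h at 37 °C. Data are % cell survival, from 3 independent replicates.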

[2] = AUC (0 to infinity) in CD-1 mouse plasma at 2.5 mg/kg, ip measured for 24 hrs by LC-MS/MS analysis; type: ADME, organism-based; design: dose 2.5 mg/kg, time 24 hrs, route ip; procedure, shortened: as §1
[3] = Tmax in CD-1 mouse kidney at 2.5 mg/kg, ip measured for 24 hrs by LC-MS/MS analysis; type: ADME, organism-based; details: in vivo
Procedure, shortened: (§3)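 Male CD1 mice (25–30 g), fasted ~4 h, given 2.5 mg/kg ip in 5% DMSO/95% normal saline. Brain, liver and kidney were taken at pre-dose, 0.5, 2, 4 and 24 h and homogenized in 5 volumes PBS. Homogenates got tolbutamide internal standard and acetonitrile protein precipitation. UPLC-MS/MS used MRM. Parameters came from noncompartmental analysis.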

[4] = Apparent half life in CD-1 mouse plasma at 2.5 mg/kg, ip measured for 24 hrs by LC-MS/MS analysis; type: ADME, organism-based; details: in vivo; procedure, shortened: as §1
[5] = Antiproliferative activity against human BNC6 cells assessed as inhibition of cell growth incubated for 72 hrs by CCK-8 assay; type: functional, cell-based; details: BNC6, 72 h; procedure, shortened: as §2
[6] = Apparent half life in CD-1 mouse kidney at 2.5 mg/kg, ip measured for 24 hrs by LC-MS/MS analysis; type: ADME, organism-based; details: in vivo; procedure, shortened: as §3
[7] = Cytotoxicity against human MCF-10A cells assessed as inhibition of cell growth incubated for 24 hrs by Hoechst 33342/propidium iodide staining based fluorescence analysis; type: toxicity; details: human, MCF-10A cells
[8] = AUC (0 to infinity) in CD-1 mouse brain at 2.5 mg/kg, ip measured for 24 hrs by LC-MS/MS analysis; type: ADME, organism-based; design: dose 2.5 mg/kg, time 24 hrs, route ip; details: in vivo; procedure, shortened: as §3
[9] = Cytotoxicity against human MCF-10A cells assessed as inhibition of cell growth incubated for 72 hrs by Hoechst 33342/propidium iodide staining based fluorescence analysis; type: toxicity; details: human, MCF-10A cells
BNC3 = assay: Antiproliferative activity against human BNC3 cells assessed as suppression of cell growth incubated for 24 to 72 hrs by CCK-8 assay; type: functional, cell-based; details: dose 10-300 µM, time 24-72 hrs; procedure, shortened: as §2
[10] = Bioavailability in CD-1 mouse plasma at 2.5 mg/kg, ip measured for 24 hrs by LC-MS/MS analysis; type: ADME, organism-based; details: in vivo; procedure, shortened: as §1
[11] = AUC (0 to infinity) in CD-1 mouse plasma at 2.5 mg/kg, iv measured for 24 hrs by LC-MS/MS analysis; type: ADME, organism-based; design: dose 2.5 mg/kg, time 24 hrs, route iv; procedure, shortened: as §1
[12] = Tmax in CD-1 mouse plasma at 2.5 mg/kg, ip measured for 24 hrs by LC-MS/MS analysis; type: ADME, organism-based; details: in vivo; procedure, shortened: as §1
[13] = Tmax in CD-1 mouse plasma at 2.5 mg/kg, iv measured for 24 hrs by LC-MS/MS analysis; type: ADME, organism-based; details: in vivo; procedure, shortened: as §1
[14] = Antiproliferative activity against human WSU-HN31 cells assessed as inhibition of cell growth incubated for 72 hrs by CCK-8 assay; type: functional, cell-based; details: WSU-HN31, 72 h
Procedure, shortened: (§4)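 Radiotherapy-resistant HNSCC lines were used: HN30 from pharynx SCC and HN31 from a lymph-node metastasis of the same patient. Cells in RPMI 1640 with 10% FBS were seeded at 3,000 per well and treated 24 h later with 10–300 μM (5 levels) for 24 or 72 h, with cisplatin as control. CCK-8 was read at OD450 after 2 h. Data are % survival, n = 3 independent experiments.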

[15] = Terminal half life in CD-1 mouse plasma at 2.5 mg/kg, iv measured for 24 hrs by LC-MS/MS analysis; type: ADME, organism-based; details: in vivo; procedure, shortened: as §1
[16] = Antiproliferative activity against human WSU-HN30 cells assessed as inhibition of cell growth incubated for 72 hrs by CCK-8 assay; type: functional, cell-based; details: WSU-HN30, 72 h; procedure, shortened: as §4
WSU-HN31 = assay: Antiproliferative activity against human WSU-HN31 cells assessed as suppression of cell growth incubated for 24 to 72 hrs by CCK-8 assay; type: functional, cell-based; details: dose 10-300 µM, time 24-72 hrs; procedure, shortened: as §4
[17] = Cmax in CD-1 mouse plasma at 2.5 mg/kg, ip measured for 24 hrs by LC-MS/MS analysis; type: ADME, organism-based; design: dose 2.5 mg/kg, time 24 hrs, route ip; details: in vivo; procedure, shortened: as §1
[18] = Apparent half life in CD-1 mouse liver at 2.5 mg/kg, ip measured for 24 hrs by LC-MS/MS analysis; type: ADME, organism-based; details: in vivo; procedure, shortened: as §3
[19] = Cmax in CD-1 mouse kidney at 2.5 mg/kg, ip measured for 24 hrs by LC-MS/MS analysis; type: ADME, organism-based; design: dose 2.5 mg/kg, time 24 hrs, route ip; details: in vivo; procedure, shortened: as §3
WSU-HN30 = assay: Antiproliferative activity against human WSU-HN30 cells assessed as suppression of cell growth incubated for 24 to 72 hrs by CCK-8 assay; type: functional, cell-based; details: dose 10-300 µM, time 24-72 hrs; procedure, shortened: as §4
[20] = Cmax in CD-1 mouse liver at 2.5 mg/kg, ip measured for 24 hrs by LC-MS/MS analysis; type: ADME, organism-based; design: time 24 hrs, dose 2.5 mg/kg, route ip; details: in vivo; procedure, shortened: as §3
[21] = AUC (0 to infinity) in CD-1 mouse liver at 2.5 mg/kg, ip measured for 24 hrs by LC-MS/MS analysis; type: ADME, organism-based; design: time 24 hrs, dose 2.5 mg/kg, route ip; details: in vivo; procedure, shortened: as §3
[22] = AUC (0 to infinity) in CD-1 mouse kidney at 2.5 mg/kg, ip measured for 24 hrs by LC-MS/MS analysis; type: ADME, organism-based; design: time 24 hrs, dose 2.5 mg/kg, route ip; details: in vivo; procedure, shortened: as §3
[23] = Antiproliferative activity against human BNC3 cells assessed as inhibition of cell growth incubated for 72 hrs by CCK-8 assay; type: functional, cell-based; details: BNC3, 72 h; procedure, shortened: as §2
[24] = Volume of distribution in CD-1 mouse plasma at 2.5 mg/kg, iv measured for 24 hrs by LC-MS/MS analysis; type: ADME, organism-based; details: in vivo; procedure, shortened: as §1
[25] = Clearance in CD-1 mouse plasma at 2.5 mg/kg, iv measured for 24 hrs by LC-MS/MS analysis relative to hepatic blood flow; type: ADME, organism-based; details: in vivo; procedure, shortened: as §1
[26] = Tmax in CD-1 mouse liver at 2.5 mg/kg, ip measured for 24 hrs by LC-MS/MS analysis; type: ADME, organism-based; details: in vivo; procedure, shortened: as §3
[27] = Tmax in CD-1 mouse brain at 2.5 mg/kg, ip measured for 24 hrs by LC-MS/MS analysis; type: ADME, organism-based; details: in vivo; procedure, shortened: as §3
[28] = Stability in mouse plasma assessed as drug degradation; type: ADME, cell-free
[29] = Stability in mouse liver microsomes assessed as drug degradation; type: ADME, Microsome

C=C(C[C@H](N)C(=O)O)C(=O)NCc1ccc(F)cc1
Cmax [1]: 3.016 µg/mL | Activity (BNC6): Dose-Dependent Effect | AUC(0-inf) [2]: 0.967 µg·h/mL | Tmax [3]: 30 min | t1/2(app) [4]: 25.8 min | IC50 [5]: 189 µM | t1/2(app) [6]: 27.6 min | IC50 at 24 h [7]: > 1000 µM | AUC [8]: 44 ng·h/g | IC50 at 72 h [9]: > 1000 µM | Activity (BNC3): Dose-Dependent Effect | F [10]: 66% | AUC(0-inf) [11]: 1.46 µg·h/mL | Tmax [12]: 13.2 min | Tmax [13]: 7.2 min | IC50 [14]: 196 µM | beta t1/2 [15]: 48 min | IC50 [16]: 102 µM | Activity (WSU-HN31): Dose-Dependent Effect | Cmax [17]: 1.543 µg/mL | t1/2(app) [18]: 25.8 min | Cmax [19]: 17681 ng/g | Activity (WSU-HN30): Dose-Dependent Effect | Cmax [20]: 7291 ng/g | AUC [21]: 10596 ng·h/g | AUC [22]: 21944 ng·h/g | IC50 [23]: 169 µM | Vd [24]: 4.6 L/kg | CL [25]: 31% | Tmax [26]: 60 min | Tmax [27]: 30 min

NCc1ccc(F)cc1
Stability [28]: Unstable | Stability [29]: Unstable
